Ratio, MIC and Activity data for 14 compounds are collected here from ChEMBL document CHEMBL1909517, “Green synthesis and antimicrobial evaluation of some new trifluoromethyl-substituted hexahydropyrimidines by grinding” (2011).

Holding throughout (format): functional
The test system of experiment [1] is Escherichia coli. Put plainly: Ratio of tetracycline MIC to compound MIC for Escherichia coli.
Experiment [2] concerns Escherichia coli. Put plainly: Antimicrobial activity against Escherichia coli after 24 hrs by spectrophotometry. The essentials:
(§1)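 Broth MIC read turbidimetrically. Bacteria were pre-cultured 24 h at 37 °C in LB, then held at 4 °C. Compounds active in an agar-well pre-screen (20 mg/ml DMSO, 100 µl per well, 37 °C 24 h) went forward. Dilutions of 1, 5, 10, 15 and 20 mg/ml DMSO from stock were made up to 10 ml LB and inoculated with 10 µl suspension. Triplicate tubes, 37 °C for 24 h, spectrophotometric growth read-out.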

The subject of experiment [3] is Bacillus thuringiensis. Put plainly: Ratio of tetracycline MIC to compound MIC for Bacillus thuringiensis.
For experiment [4], the system named is Bacillus thuringiensis. Nature of the experiment: Antimicrobial activity against Bacillus thuringiensis after 24 hrs by spectrophotometry. The method in brief:
as §1

In brackets after ≈: the same amount, converted by molar mass. Activity calls are given as the source filed them. The rule behind the calls is not given here.

For the compound `CCOC(=O)C1C(c2ccc(C)cc2)NC(=O)NC1(O)C(F)(F)F` (stereo not given), the Ratio in experiment [1] and in experiment [3] was 6 in each case. Further, the minimal inhibitory concentration (MIC) in experiment [2] and in experiment [4] was at least 20 mg/mL in each case.

In the case of `CCOC(=O)C1C(c2ccc(F)cc2)NC(=S)NC1(O)C(F)(F)F` (stereo not given), the outcome in experiment [2] and in experiment [4] was inactive.

For `CCOC(=O)C1C(c2ccc(O)cc2)NC(=S)NC1(O)C(F)(F)F` (stereo not given), the Ratio in experiment [1] and in experiment [3] was 6 in each case. The MIC in experiment [2] and in experiment [4] was at least 20 mg/mL throughout.

As to `CN(C)[C@@H]1C(O)=C(C(N)=O)C(=O)[C@@]2(O)C(O)=C3C(=O)c4c(O)cccc4[C@@](C)(O)[C@H]3C[C@@H]12` [TETRACYCLINE], 75 mg/mL (≈ 169 mM) was the least that counted as inhibitory in experiment [4] (MIC).

Regarding `CCOC(=O)C1C(c2cccs2)NC(=O)NC1(O)C(F)(F)F` (stereo not given), the Ratio in experiment [1] and in experiment [3] was 6 throughout. The MIC in experiment [2] and in experiment [4] was at least 20 mg/mL each time.

On to `CCOC(=O)C1C(c2ccc(C)cc2)NC(=S)NC1(O)C(F)(F)F` (stereo not given), for which the Ratio in experiment [1] and in experiment [3] was 6 throughout. Further, the MIC in experiment [2] and in experiment [4] was at least 20 mg/mL in each case.

For `CCOC(=O)C1C(c2ccc(O)cc2)NC(=O)NC1(O)C(F)(F)F` (stereo not given), the Ratio in experiment [1] and in experiment [3] was 6 each time. Also, the MIC in experiment [2] and in experiment [4] was at least 20 mg/mL in each case.

In the case of `CCOC(=O)C1C(c2ccc(OC)cc2)NC(=S)NC1(O)C(F)(F)F` (stereo not given), the Ratio in experiment [1] and in experiment [3] was 6 throughout. Also, the MIC in experiment [2] and in experiment [4] was at least 15 mg/mL throughout.

With `CCOC(=O)C1C(c2ccc(Cl)cc2)NC(=O)NC1(O)C(F)(F)F` (stereo not given), the Ratio in experiment [1] and in experiment [3] was 6 each time. The MIC in experiment [2] and in experiment [4] was at least 15 mg/mL in each case.

Regarding `CCOC(=O)C1C(c2ccc(N(C)C)cc2)NC(=S)NC1(O)C(F)(F)F` (stereo not given), the Ratio in experiment [1] and in experiment [3] was 6 throughout. For the same compound, the MIC in experiment [2] and in experiment [4] was at least 20 mg/mL each time.

As for `CCOC(=O)C1C(c2ccccc2)NC(=O)NC1(O)C(F)(F)F` (stereo not given), the outcome in experiment [2] and in experiment [4] was inactive.

On to `CCOC(=O)C1C(c2ccccc2)NC(=S)NC1(O)C(F)(F)F` (stereo not given), for which the Ratio in experiment [1] and in experiment [3] was 6 each time. For the same compound, the MIC in experiment [2] and in experiment [4] was at least 15 mg/mL each time.

Consider `CCOC(=O)C1C(c2ccc([N+](=O)[O-])cc2)NC(=O)NC1(O)C(F)(F)F` (stereo not given), for which the outcome in experiment [2] and in experiment [4] was inactive.

With `CCOC(=O)C1C(c2ccc(Cl)cc2)N=C(S)NC1(O)C(F)(F)F` (stereo not given), the result in experiment [2] and in experiment [4] was inactive.

One may read the MIC as the lowest concentration found to suppress growth. Lower therefore signals inhibition by little substance.
